What was measured:
Assay type in all cases: ADME, organism-based
Rattus norvegicus [1] = species: Rattus norvegicus; assay: The distribution of the 131 I-labeled compound at 30 min was evaluated in rat brain as Percent of injected dose per gram in the organ; details: in vivo, 0.5 h
Outline: (§1)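 Male Sprague-Dawley rats (200–300 g, free access to food and water), lightly ether-anesthetized and restrained, received a 0.2 mL saline tail-vein bolus of 10–20 μCi 131I-labeled compound. They were decapitated at the stated time, and organs were excised, weighed and gamma-counted. Percent injected dose was determined against a calibrated external standard made by serial dilution of the injectate. n = 1–4 rats.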

Rattus norvegicus [2] = species: Rattus norvegicus; assay: The distribution of the 131 I-labeled compound at 30 min was evaluated in rat heart as Percent of injected dose in the total organ; details: in vivo, 0.5 h; outline: as §1
Rattus norvegicus [3] = species: Rattus norvegicus; assay: The distribution of the 131 I-labeled compound at 30 min was evaluated in rat heart as Percent of injected dose per gram in the organ; details: in vivo, 0.5 h; outline: as §1
Rattus norvegicus [4] = species: Rattus norvegicus; assay: The distribution of the 131 I-labeled compound at 30 min was evaluated in rat kidney as Percent of injected dose in the total organ; details: in vivo, 0.5 h; outline: as §1
Rattus norvegicus [5] = species: Rattus norvegicus; assay: The distribution of the 131 I-labeled compound at 30 min was evaluated in rat kidney as Percent of injected dose per gram in the organ; details: in vivo, 0.5 h; outline: as §1
Rattus norvegicus [6] = species: Rattus norvegicus; assay: The distribution of the 131 I-labeled compound at 30 min was evaluated in rat liver as Percent of injected dose in the total organ; details: in vivo, 0.5 h; outline: as §1
Rattus norvegicus [7] = species: Rattus norvegicus; assay: The distribution of the 131 I-labeled compound at 30 min was evaluated in rat liver as Percent of injected dose per gram in the organ; details: in vivo, 0.5 h; outline: as §1
Rattus norvegicus [8] = species: Rattus norvegicus; assay: The distribution of the 131 I-labeled compound at 30 min was evaluated in rat lung as Percent of injected dose per gram in the organ; details: in vivo, 0.5 h; outline: as §1
Rattus norvegicus [9] = species: Rattus norvegicus; assay: The distribution of the 131 I-labeled compound at 5 min was evaluated in rat brain as Percent of injected dose in the total organ; details: in vivo; outline: as §1
Rattus norvegicus [10] = species: Rattus norvegicus; assay: The distribution of the 131 I-labeled compound at 5 min was evaluated in rat brain as Percent of injected dose per gram in the organ; details: in vivo; outline: as §1
Rattus norvegicus [11] = species: Rattus norvegicus; assay: The distribution of the 131 I-labeled compound at 5 min was evaluated in rat heart as Percent of injected dose in the total organ; details: in vivo; outline: as §1
Rattus norvegicus [12] = species: Rattus norvegicus; assay: The distribution of the 131 I-labeled compound at 5 min was evaluated in rat heart as Percent of injected dose per gram in the organ; details: in vivo; outline: as §1
Rattus norvegicus [13] = species: Rattus norvegicus; assay: The distribution of the 131 I-labeled compound at 5 min was evaluated in rat kidney as Percent of injected dose in the total organ; details: in vivo; outline: as §1
Rattus norvegicus [14] = species: Rattus norvegicus; assay: The distribution of the 131 I-labeled compound at 5 min was evaluated in rat kidney as Percent of injected dose per gram in the organ; details: in vivo; outline: as §1
Rattus norvegicus [15] = species: Rattus norvegicus; assay: The distribution of the 131 I-labeled compound at 5 min was evaluated in rat liver as Percent of injected dose in the total organ; details: in vivo; outline: as §1
Rattus norvegicus [16] = species: Rattus norvegicus; assay: The distribution of the 131 I-labeled compound at 5 min was evaluated in rat liver as Percent of injected dose per gram in the organ; details: in vivo; outline: as §1
Rattus norvegicus [17] = species: Rattus norvegicus; assay: The distribution of the 131 I-labeled compound at 5 min was evaluated in rat lung as Percent of injected dose per gram in the organ; details: in vivo; outline: as §1
Rattus norvegicus [18] = species: Rattus norvegicus; assay: The distribution of the 131 I-labeled compound at 30 min was evaluated in rat blood as Percent of injected dose per gram in the organ; details: in vivo, 0.5 h; outline: as §1
Rattus norvegicus [19] = species: Rattus norvegicus; assay: Ratio of distribution of the [131I]-labeled compound at 30 min in rat brain over uptake in blood; details: 0.5 h
Outline: (§2)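 Male Sprague-Dawley rats (200–300 g, fed ad libitum), ether-anesthetized, got a tail-vein bolus of 0.2 mL saline containing 10–20 μCi 131I compound and were decapitated at the stated time. Organs were weighed and gamma-counted against a serially diluted external standard. Organ/blood ratio was calculated from % dose per gram of organ. Animal numbers per time point were 1–4.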

Rattus norvegicus [20] = species: Rattus norvegicus; assay: Ratio of distribution of the [131I]-labeled compound at 30 min in rat heart over uptake in blood; details: other tissue, 0.5 h; outline: as §2
Rattus norvegicus [21] = species: Rattus norvegicus; assay: Ratio of distribution of the [131I]-labeled compound at 30 min in rat kidney over uptake in blood; details: other tissue, 0.5 h; outline: as §2
Rattus norvegicus [22] = species: Rattus norvegicus; assay: Ratio of distribution of the [131I]-labeled compound at 30 min in rat liver over uptake in blood; details: other tissue, 0.5 h; outline: as §2
Rattus norvegicus [23] = species: Rattus norvegicus; assay: Ratio of distribution of the [131I]-labeled compound at 30 min in rat lung over uptake in blood; details: other tissue, 0.5 h; outline: as §2
Rattus norvegicus [24] = species: Rattus norvegicus; assay: Ratio of distribution of the [131I]-labeled compound at 5 min in rat brain over uptake in blood; outline: as §2
Rattus norvegicus [25] = species: Rattus norvegicus; assay: Ratio of distribution of the [131I]-labeled compound at 5 min in rat heart over uptake in blood; details: other tissue; outline: as §2
Rattus norvegicus [26] = species: Rattus norvegicus; assay: Ratio of distribution of the [131I]-labeled compound at 5 min in rat kidney over uptake in blood; details: other tissue; outline: as §2
Rattus norvegicus [27] = species: Rattus norvegicus; assay: Ratio of distribution of the [131I]-labeled compound at 5 min in rat liver over uptake in blood; details: other tissue; outline: as §2
Rattus norvegicus [28] = species: Rattus norvegicus; assay: Ratio of distribution of the [131I]-labeled compound at 5 min in rat lung over uptake in blood; details: other tissue; outline: as §2
Rattus norvegicus [29] = species: Rattus norvegicus; assay: The distribution of the 131 I-labeled compound at 5 min was evaluated in rat blood as Percent of injected dose per gram in the organ; details: in vivo; outline: as §1
Rattus norvegicus [30] = species: Rattus norvegicus; assay: The distribution of the 131 I-labeled compound at 30 min was evaluated in rat brain as Percent of injected dose in the total organ; details: in vivo, 0.5 h; outline: as §1

SMILES | Dose (Rattus norvegicus [1]) [%] | Dose (Rattus norvegicus [2]) [%] | Dose (Rattus norvegicus [3]) [%] | Dose (Rattus norvegicus [4]) [%] | Dose (Rattus norvegicus [5]) [%] | Dose (Rattus norvegicus [6]) [%] | Dose (Rattus norvegicus [7]) [%] | Dose (Rattus norvegicus [8]) [%] | Dose (Rattus norvegicus [9]) [%] | Dose (Rattus norvegicus [10]) [%] | Dose (Rattus norvegicus [11]) [%] | Dose (Rattus norvegicus [12]) [%] | Dose (Rattus norvegicus [13]) [%] | Dose (Rattus norvegicus [14]) [%] | Dose (Rattus norvegicus [15]) [%] | Dose (Rattus norvegicus [16]) [%] | Dose (Rattus norvegicus [17]) [%] | Dose (Rattus norvegicus [18]) [%] | Ratio (Rattus norvegicus [19]) | Ratio (Rattus norvegicus [20]) | other results
COc1cc(CC(C)N(C)Cc2ccccc2)c(OC)cc1I (stereo not given) | 0.05 | 0.21 | 0.19 | 1.3 | 0.52 | 7.6 | 0.62 | 0.7 | 0.29 | 0.15 | 1.2 | 1.1 | 1.8 | 0.63 | 12 | 0.8 | 0.75 | 0.09 | 0.09 | 2.1 | Ratio (Rattus norvegicus [21]): 5.8; Ratio (Rattus norvegicus [22]): 6.9; Ratio (Rattus norvegicus [23]): 7.8; Ratio (Rattus norvegicus [24]): 1.3; Ratio (Rattus norvegicus [25]): 9.2; Ratio (Rattus norvegicus [26]): 5.3; Ratio (Rattus norvegicus [27]): 6.7; Ratio (Rattus norvegicus [28]): 6.3; Dose (Rattus norvegicus [29]): 0.12%; Dose (Rattus norvegicus [30]): 0.1%
COc1cc(CC(C)N)c(OC)cc1I (stereo not given) | 0.4 | 0.32 | 0.29 | 2.8 | 1.1 | 10 | 0.8 | 2.8 | 0.64 | 0.34 | 0.92 | 0.86 | 3.2 | 1.2 | 5.6 | 0.83 | 3.3 | 0.06 | 6.7 | 14 | Ratio (Rattus norvegicus [21]): 18; Ratio (Rattus norvegicus [22]): 13; Ratio (Rattus norvegicus [23]): 46; Ratio (Rattus norvegicus [24]): 4.7; Ratio (Rattus norvegicus [25]): 12; Ratio (Rattus norvegicus [26]): 17; Ratio (Rattus norvegicus [27]): 12; Ratio (Rattus norvegicus [28]): 47; Dose (Rattus norvegicus [29]): 0.07%; Dose (Rattus norvegicus [30]): 0.76%
